ChEMBL document CHEMBL4007413, “Replacing d-Glucosamine with Its l-Enantiomer in Glycosylated Antitumor Ether Lipids (GAELs) Retains Cytotoxic Effects against Epithelial Cancer Cells and Cancer Stem Cells” (J Med Chem, 2017)
Calls of active or inactive are those of the source. The calls are words filed in the database; no cut-off is given here.

What was measured:
DU-145 [1] = assay: Induction of membrane lysis in human DU145 cells at 0.01% after 10 mins by EthD-1 staining based fluorescence microscopic analysis
DU-145 [2] = assay: Cytotoxicity against human DU145 cells assessed as decrease in cell viability up to 8 uM after 48 hrs in absence of pan-caspase inhibitor QVD-OPh by MTS assay; assay type: functional, cell-based
How it was run: (§1)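 DU-145 and JIMT-1 cells (DMEM + 10% FBS) were treated with compounds with or without the pan-caspase inhibitor QVD-OPh (40 µM). Viability was read by MTS: cells were seeded, treated 24 h later for 48 h, given MTS (20% v/v) for 1–4 h, and read at OD490 against cell-free blanks.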

Erythrocyte = assay: Induction of hemolysis in sheep erythrocytes at 30 uM after 30 mins by spectrophotometric analysis; assay type: functional, Ovis aries
BT-474 [3] = assay: Disruption of cancer stem cells spheroids derived from human BT474 cells at >=7.5 uM after 3 days by microscopic analysis; assay type: functional, cell-based
How it was run: (§2)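 Cancer stem cells were isolated from BT-474 by ALDH1 activity. Equal numbers were seeded in ultra-low-adhesion wells and grown to spheroids. Spheroids were then incubated with or without compounds for 3 days. Spheroid integrity was assessed by light microscopy (×10). Viability was measured in parallel by MTS.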

JIMT-1 [4] = assay: Cytotoxicity against human JIMT1 cells assessed as decrease in cell viability up to 8 uM after 48 hrs in absence of pan-caspase inhibitor QVD-OPh by MTS assay; assay type: functional, cell-based
How it was run: as §1

MDA-MB-231 [5] = assay: Cytotoxicity against human MDA-MB-231 cells assessed as decrease in cell viability after 48 hrs by MTS assay; assay type: functional; details: MDA-MB-231, 48 h
How it was run: (§3)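 Cells were seeded at equal numbers and, after 24 h, exposed to compounds (0–30 µM) for 48 h. MTS reagent (20% v/v) was then added for 1–4 h, and OD490 was read. Cell-free medium wells served as blanks. Media were DMEM/F12 + 10% FBS for BT-474; DMEM + 10% FBS for DU-145 and MDA-MB-231; and DMEM + 10% FBS + 2.5% horse serum for MiaPaCa-2. Values are mean ± SD, n=6.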

JIMT-1 [6] = assay: Cytotoxicity against human JIMT1 cells assessed as decrease in cell viability up to 8 uM after 48 hrs in presence of pan-caspase inhibitor QVD-OPh by MTS assay; assay type: functional, cell-based
How it was run: as §1

MIA PaCa-2 [7] = assay: Cytotoxicity against human MIAPaCa2 cells assessed as decrease in cell viability after 48 hrs by MTS assay; assay type: functional; details: MIA PaCa-2, 48 h
How it was run: as §3

BT-474 [8] = assay: Cytotoxicity against human BT474 cells assessed as decrease in cell viability after 48 hrs by MTS assay; assay type: functional; details: BT-474, 48 h
How it was run: as §3

DU-145 [9] = assay: Cytotoxicity against human DU145 cells assessed as decrease in cell viability up to 8 uM after 48 hrs in presence of pan-caspase inhibitor QVD-OPh by MTS assay; assay type: functional, cell-based
How it was run: as §1

DU-145 [10] = assay: Cytotoxicity against human DU145 cells assessed as decrease in cell viability after 48 hrs by MTS assay; assay type: functional; details: DU-145, 48 h
How it was run: as §3

DU-145 [11] = assay: Cytotoxicity against human DU145 cells assessed as cell death at 7.5 uM after 48 hrs by MTS assay; assay type: functional
How it was run: (§4)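 Equal numbers of cells were plated. After 24 h they were exposed to compounds (0–30 µM) for 48 h, then given MTS reagent (20% v/v) for 1–4 h. OD490 was read against cell-free blank wells; mean ± SD of 6 determinations. Media: BT-474 in DMEM/F12 + 10% FBS; DU-145, JIMT-1 and MDA-MB-231 in DMEM + 10% FBS; MiaPaCa-2 in DMEM + 10% FBS + 2.5% horse serum; PC-3 in F12K + 10% FBS; all with penicillin/streptomycin.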

DU-145 [12] = assay: Induction of membrane lysis in human DU145 cells at 6 uM after 6 hrs by EthD-1 staining based fluorescence microscopic analysis; assay type: functional, cell-based
How it was run: (§5)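 DU-145 cells were incubated with compounds at 6 µM for 6 h. They were then stained with cell-impermeant ethidium homodimer-1 and examined by fluorescence microscopy for cell rounding and red DNA staining. Cells given 0.01% Triton X-100 for 10 min served as the lysis control.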

JIMT-1 [13] = assay: Induction of membrane lysis in human JIMT1 cells at 4 uM after 6 hrs by EthD-1 staining based fluorescence microscopic analysis; assay type: functional, cell-based
BT-474 [14] = assay: Disruption of cancer stem cells spheroids derived from human BT474 cells at >=5 uM after 3 days by microscopic analysis; assay type: functional, cell-based
How it was run: as §2

BT-474 [15] = assay: Cytotoxicity against human BT474 cells assessed as cell death at 7.5 uM after 48 hrs by MTS assay; assay type: functional
How it was run: as §4

BT-474 [16] = assay: Cytotoxicity against cancer stem cells derived from human BT474 cells assessed as cancer stem cell death at 7.5 uM after 3 days by MTS assay; assay type: functional
How it was run: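 CSCs were isolated from BT-474 using ALDH1 activity as the stemness marker. They were grown in ultra-low adhesion wells for 4 days to form spheroids. Spheroids were then exposed to compounds (0–20 µM) for 3 days. Viability was read by MTS assay and expressed as % of untreated control.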

DU-145 [17] = assay: Induction of cell death in human DU145 cells assessed as rounding up of cells at 6 uM after 6 hrs fluorescence microscopic analysis; assay type: functional, cell-based
How it was run: as §5

JIMT-1 [18] = assay: Cytotoxicity against human JIMT1 cells assessed as cell death at 7.5 uM after 48 hrs by MTS assay; assay type: functional
How it was run: as §4

PC-3 = assay: Cytotoxicity against human PC3 cells assessed as cell death at 7.5 uM after 48 hrs by MTS assay; assay type: functional
How it was run: as §4

MDA-MB-231 [19] = assay: Cytotoxicity against human MDA-MB-231 cells assessed as cell death at 7.5 uM after 48 hrs by MTS assay; assay type: functional
How it was run: as §4

MIA PaCa-2 [20] = assay: Cytotoxicity against human MIAPaCa2 cells assessed as cell death at 7.5 uM after 48 hrs by MTS assay; assay type: functional
How it was run: as §4

JIMT-1 [21] = assay: Induction of cell death in human JIMT1 cells assessed as rounding up of cells at 4 uM after 6 hrs by fluorescence microscopic analysis; assay type: functional, cell-based
BXPC-3 = assay: Induction of cell death in human BxPC3 cells assessed as clear large vacuole formation at 5 uM after 4 hrs
[22] = Stability in bovine liver extracts assessed as bovine liver glycosidase mediated compound cleavage by TLC analysis; assay type: ADME, Bos taurus; details: cattle
How it was run: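 A bovine liver glycosidase fraction in 0.05 M sodium citrate pH 5.0 was combined with 0.2 M citrate pH 4.4 buffer, substrate (30 mM stock) and Triton X-100 (10% stock) for solubilization. Controls were no enzyme and a β-D-glucose-based GAEL. After 1 h, methanol was added, the mixture was centrifuged, and the supernatant was analysed by TLC. Run in quadruplicate.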

Structure (SMILES)	Activity (DU-145 [2])	Activity (Erythrocyte) [%]	Activity (JIMT-1 [4])	CC50 (MDA-MB-231 [5]) [µM]	Activity (JIMT-1 [6])	CC50 (MIA PaCa-2 [7]) [µM]	CC50 (BT-474 [8]) [µM]	Activity (DU-145 [9])	CC50 (DU-145 [10]) [µM]	Activity (DU-145 [11]) [%]	Activity (DU-145 [12])	Activity (JIMT-1 [13])	Activity (BT-474 [14])	Activity (BT-474 [15]) [%]	Activity (BT-474 [16]) [%]	Activity (DU-145 [17])	Activity (JIMT-1 [18]) [%]	Activity (PC-3) [%]	Activity (MDA-MB-231 [19]) [%]	Activity (MIA PaCa-2 [20]) [%]	other results
CC(C)(C)CC(C)(C)c1ccc(OCCOCCOCCOCCOCCOCCOCCOCCOCCOCCO)cc1	–	–	–	–	–	–	–	–	–	–	–	–	–	–	–	–	–	–	–	–	Activity (DU-145 [1]): Active
CCCCCCCCCCCCCCCCOC[C@H](CO[C@@H]1O[C@@H](CN)[C@H](O)[C@@H](O)[C@@H]1N)OC	Active	<5	Active	4 to 11	Active	4 to 11	4 to 11	Active	4 to 11	–	–	–	–	–	–	–	–	–	–	–	Activity (BT-474 [3]): Active
CCCCCCCCCCCCCCCCOC[C@H](CO[C@@H]1O[C@H](CN)[C@@H](OCc2ccccc2)[C@H](O)[C@H]1N)OC	–	<5	–	2 to 6	–	2 to 6	2 to 6	–	2 to 6	>95	inactive	inactive	Active	>95	>95	Active	>95	>95	>95	>95	Activity (JIMT-1 [21]): Active
CCCCCCCCCCCCCCCCOC[C@H](CO[C@@H]1O[C@@H](CN)[C@H](OCc2ccccc2)[C@@H](O)[C@@H]1N)OC	Active	<5	Active	2 to 6	Active	2 to 6	2 to 6	Active	2 to 6	>95	inactive	inactive	Active	>95	>95	Active	>95	>95	>95	>95	Activity (BXPC-3): Active; Stability [22]: Stable; Activity (JIMT-1 [21]): Active
